Measured values reported in ChEMBL document CHEMBL5058577, “EUbOPEN Chemogenomics Library 2 (Multiplex)” (2022).

System: U2OS
Assay: Multiplex assay against U2OS
Format: toxicity, cell-based
Conditions: human
In short: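 Values for tubulin, mitochondrial-mass and membrane-permeability phenotypes are per cents of cells with healthy nuclei. These cells were identified by CellPathfinder machine-learning gating of live cells that had been stained at seeding with Hoechst33342, BioTracker Green Microtubule Cytoskeleton Dye, MitoTracker Red and Annexin V Alexa Fluor 680 and imaged on a CQ1 microscope at 37°C and 5% CO2 after compound addition. The gating first set Hoechst high-intensity objects apart from normal cells, then split normal cells into healthy, pyknosed or fragmented nuclei, and pyknosed cells into mitotic or apoptotic.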

[1] = 12 h, 1 µM, compound concentration 1 uM, replicate 1
[2] = 12 h, 1 µM, compound concentration 1 uM, replicate 2
[3] = 12 h, 10 µM, compound concentration 10 uM, replicate 1
[4] = 12 h, 10 µM, compound concentration 10 uM, replicate 2
[5] = 24 h, 1 µM, compound concentration 1 uM, replicate 1
[6] = 24 h, 1 µM, compound concentration 1 uM, replicate 2
[7] = 24 h, 10 µM, compound concentration 10 uM, replicate 1
[8] = 24 h, 10 µM, compound concentration 10 uM, replicate 2
[9] = 48 h, 1 µM, compound concentration 1 uM, replicate 1
[10] = 48 h, 1 µM, compound concentration 1 uM, replicate 2
[11] = 48 h, 10 µM, compound concentration 10 uM, replicate 1
[12] = 48 h, 10 µM, compound concentration 10 uM, replicate 2

Cc1ccc(F)cc1C(=O)Nc1ccc(C(=O)N2Cc3cccn3Cc3ccccc32)c(Cl)c1 [LIXIVAPTAN]
Population Apoptotic (%) [1]: 69% | Population Fragmented Nuclei (%) [1]: 32% | Population Healthy Nuclei (%) [1]: 55% | Population Hoechst High Intensity Objects (%) [1]: 3% | Population Membrane Permeable-Phenotype (%) [1]: 9% | Population Mitochondria Different-Phenotype (%) [1]: 9% | Population Mitotic Cells (%) [1]: 30% | Population Normal (%) [1]: 96% | Population Pyknosed Nuclei (%) [1]: 11% | Population Tubulin-Different-Phenotype (%) [1]: 7% | Total Cell Count [1]: 230 | Population Apoptotic (%) [2]: 84% | Population Fragmented Nuclei (%) [2]: 8% | Population Healthy Nuclei (%) [2]: 82% | Population Membrane Permeable-Phenotype (%) [2]: 14% | Population Mitochondria Different-Phenotype (%) [2]: 10% | Population Mitotic Cells (%) [2]: 15% | Population Pyknosed Nuclei (%) [2]: 8% | Population Tubulin-Different-Phenotype (%) [2]: 11% | Total Cell Count [2]: 150 | Population Apoptotic (%) [3]: 59% | Population Fragmented Nuclei (%) [3]: 34% | Population Healthy Nuclei (%) [3]: 49% | Population Hoechst High Intensity Objects (%) [3]: 5% | Population Membrane Permeable-Phenotype (%) [3]: 79% | Population Mitochondria Different-Phenotype (%) [3]: 42% | Population Mitotic Cells (%) [3]: 40% | Population Normal (%) [3]: 94% | Population Pyknosed Nuclei (%) [3]: 16% | Population Tubulin-Different-Phenotype (%) [3]: 85% | Total Cell Count [3]: 203 | Population Apoptotic (%) [4]: 47% | Population Fragmented Nuclei (%) [4]: 13% | Population Healthy Nuclei (%) [4]: 69% | Population Membrane Permeable-Phenotype (%) [4]: 63% | Population Mitochondria Different-Phenotype (%) [4]: 55% | Population Mitotic Cells (%) [4]: 52% | Population Tubulin-Different-Phenotype (%) [4]: 77% | Total Cell Count [4]: 119 | Population Apoptotic (%) [5]: 86% | Population Fragmented Nuclei (%) [5]: 26% | Population Healthy Nuclei (%) [5]: 64% | Population Hoechst High Intensity Objects (%) [5]: 1% | Population Membrane Permeable-Phenotype (%) [5]: 9% | Population Mitochondria Different-Phenotype (%) [5]: 9% | Population Mitotic Cells (%) [5]: 13% | Population Normal (%) [5]: 98% | Population Pyknosed Nuclei (%) [5]: 8% | Population Tubulin-Different-Phenotype (%) [5]: 4% | Total Cell Count [5]: 257 | Population Apoptotic (%) [6]: 57% | Population Fragmented Nuclei (%) [6]: 14% | Population Healthy Nuclei (%) [6]: 81% | Population Hoechst High Intensity Objects (%) [6]: 4% | Population Membrane Permeable-Phenotype (%) [6]: 11% | Population Mitochondria Different-Phenotype (%) [6]: 13% | Population Mitotic Cells (%) [6]: 42% | Population Normal (%) [6]: 95% | Population Pyknosed Nuclei (%) [6]: 4% | Population Tubulin-Different-Phenotype (%) [6]: 7% | Total Cell Count [6]: 171 | Population Apoptotic (%) [7]: 59% | Population Fragmented Nuclei (%) [7]: 30% | Population Healthy Nuclei (%) [7]: 50% | Population Hoechst High Intensity Objects (%) [7]: 4% | Population Membrane Permeable-Phenotype (%) [7]: 65% | Population Mitochondria Different-Phenotype (%) [7]: 63% | Population Mitotic Cells (%) [7]: 40% | Population Normal (%) [7]: 95% | Population Pyknosed Nuclei (%) [7]: 18% | Population Tubulin-Different-Phenotype (%) [7]: 75% | Total Cell Count [7]: 207 | Population Apoptotic (%) [8]: 66% | Population Fragmented Nuclei (%) [8]: 14% | Population Healthy Nuclei (%) [8]: 67% | Population Membrane Permeable-Phenotype (%) [8]: 54% | Population Mitochondria Different-Phenotype (%) [8]: 67% | Population Mitotic Cells (%) [8]: 33% | Population Tubulin-Different-Phenotype (%) [8]: 66% | Total Cell Count [8]: 119 | Population Apoptotic (%) [9]: 87% | Population Fragmented Nuclei (%) [9]: 24% | Population Healthy Nuclei (%) [9]: 64% | Population Hoechst High Intensity Objects (%) [9]: 1% | Population Membrane Permeable-Phenotype (%) [9]: 9% | Population Mitochondria Different-Phenotype (%) [9]: 6% | Population Mitotic Cells (%) [9]: 12% | Population Normal (%) [9]: 98% | Population Pyknosed Nuclei (%) [9]: 11% | Population Tubulin-Different-Phenotype (%) [9]: 5% | Total Cell Count [9]: 378 | Population Apoptotic (%) [10]: 95% | Population Fragmented Nuclei (%) [10]: 10% | Population Healthy Nuclei (%) [10]: 79% | Population Hoechst High Intensity Objects (%) [10]: 3% | Population Membrane Permeable-Phenotype (%) [10]: 13% | Population Mitochondria Different-Phenotype (%) [10]: 11% | Population Mitotic Cells (%) [10]: 5% | Population Normal (%) [10]: 96% | Population Pyknosed Nuclei (%) [10]: 10% | Total Cell Count [10]: 206 | Population Apoptotic (%) [11]: 75% | Population Fragmented Nuclei (%) [11]: 32% | Population Healthy Nuclei (%) [11]: 37% | Population Hoechst High Intensity Objects (%) [11]: 5% | Population Membrane Permeable-Phenotype (%) [11]: 49% | Population Mitochondria Different-Phenotype (%) [11]: 40% | Population Mitotic Cells (%) [11]: 25% | Population Normal (%) [11]: 94% | Population Pyknosed Nuclei (%) [11]: 29% | Population Tubulin-Different-Phenotype (%) [11]: 44% | Total Cell Count [11]: 232 | Population Apoptotic (%) [12]: 92% | Population Fragmented Nuclei (%) [12]: 18% | Population Healthy Nuclei (%) [12]: 58% | Population Hoechst High Intensity Objects (%) [12]: 12% | Population Membrane Permeable-Phenotype (%) [12]: 60% | Population Mitochondria Different-Phenotype (%) [12]: 52% | Population Mitotic Cells (%) [12]: 7% | Population Normal (%) [12]: 87% | Population Pyknosed Nuclei (%) [12]: 23% | Population Tubulin-Different-Phenotype (%) [12]: 57% | Total Cell Count [12]: 137
